According to ChEMBL document CHEMBL1153576, “Novel ureas and thioureas of 15-membered azalides with antibacterial activity against key respiratory pathogens” (Eur J Med Chem, 2009):
≈ marks a conversion by molar mass, not a printed value.

What was measured:
Assay type in all cases: functional
[1] = system: Staphylococcus aureus; assay: Antibacterial activity against Staphylococcus aureus ATCC 29213 after 16 to 22 hrs by broth microdilution method
How it was run: (§1)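 Broth microdilution per the CLSI approved standard (sixth edition), using two-fold serial dilutions of compound in Mueller–Hinton broth. Stocks at 5 mg/ml in DMF. Inoculum came from a direct colony suspension adjusted by turbidity to about 5 × 10⁴ CFU/well final. Trays were incubated at 35 °C for 16–22 h. MIC is the lowest concentration completely inhibiting growth (99% inhibition).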

[2] = system: Streptococcus pneumoniae; assay: Antibacterial activity against erythromycin-susceptible Streptococcus pneumoniae after 16 to 22 hrs by broth microdilution method
How it was run: (§2)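 Streptococci tested by CLSI broth microdilution in Mueller–Hinton broth with 5% horse serum, using two-fold serial dilutions. Compounds were dissolved in DMF at 5 mg/ml (stock). Inoculum was a turbidity-adjusted direct colony suspension giving about 5 × 10⁴ CFU/well. Trays were held at 35 °C for 16–22 h. MIC is the lowest concentration completely inhibiting growth (99%).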

[3] = system: Streptococcus pneumoniae; assay: Antibacterial activity against efflux-mediated macrolide-resistant Streptococcus pneumoniae after 16 to 22 hrs by broth microdilution method
How it was run: (§3)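 Two-fold serial dilutions in microdilution trays, following the CLSI dilution standard for aerobic bacteria. Medium was Mueller–Hinton broth with 5% horse serum for streptococci. Stocks were made at 5 mg/ml in DMF. Inoculum came from a direct colony suspension adjusted by turbidity to about 5 × 10⁴ CFU/well final. Incubation was at 35 °C for 16–22 h. MIC is the lowest concentration completely inhibiting growth (99% inhibition).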

[4] = system: Streptococcus pneumoniae; assay: Antibacterial activity against constitutive macrolide-lincosamide-streptogramin-resistant Streptococcus pneumoniae after 16 to 22 hrs by broth microdilution method; how it was run: as §3
[5] = system: Streptococcus pyogenes; assay: Antibacterial activity against erythromycin-susceptible Streptococcus pyogenes after 16 to 22 hrs by broth microdilution method; how it was run: as §2
[6] = system: Streptococcus pyogenes; assay: Antibacterial activity against inducible macrolide-lincosamide-streptogramin-resistant Streptococcus pyogenes 16 to 22 hrs by broth microdilution method; how it was run: as §3
[7] = system: Streptococcus pyogenes; assay: Antibacterial activity against efflux-mediated macrolide-resistance Streptococcus pyogenes after 16 to 22 hrs by broth microdilution method; how it was run: as §3
[8] = system: Moraxella catarrhalis; assay: Antibacterial activity against Moraxella catarrhalis ATCC 23246 after 16 to 22 hrs by broth dilution method; how it was run: as §1
[9] = system: Haemophilus influenzae; assay: Antibacterial activity against Haemophilus influenzae ATCC 49247 after 16 to 22 hrs by broth dilution method
How it was run: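 Microdilution trays following the CLSI standard, with two-fold serial dilutions in supplemented broth suited to H. influenzae. DMF stocks at 5 mg/ml. Inoculum prepared from a turbidity-adjusted direct colony suspension to about 5 × 10⁴ CFU/well final. Incubated at 35 °C for 16–22 h. MIC is the lowest concentration giving complete (99%) growth inhibition.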

[10] = system: Enterococcus faecalis; assay: Antibacterial activity against Enterococcus faecalis ATCC 29212 after 16 to 22 hrs by broth dilution method; how it was run: as §1
[11] = system: Escherichia coli; assay: Antibacterial activity against Escherichia coli ATCC 25922 after 16 to 22 hrs by broth dilution method; how it was run: as §1

Compound | MIC [1] [µg/mL] | MIC [2] [µg/mL] | MIC [3] [µg/mL] | MIC [4] [µg/mL] | MIC [5] [µg/mL] | MIC [6] [µg/mL] | MIC [7] [µg/mL] | MIC [8] [µg/mL] | MIC [9] [µg/mL] | MIC [10] [µg/mL] | MIC [11] [µg/mL]
CC[C@H]1OC(=O)[C@H](C)[C@@H](O[C@H]2C[C@@](C)(OC)[C@@H](O)[C@H](C)O2)[C@H](C)[C@@H](O[C@@H]2O[C@H](C)C[C@H](N(C)C)[C@H]2O)[C@](C)(O)C[C@@H](C)CN(CCCNC(=O)Nc2ccccc2)[C@H](C)[C@@H](O)[C@]1(C)O | 0.25 (≈ 0.274 µM) | ≤ 0.125 | 16 (≈ 17.6 µM) | > 64 | ≤ 0.125 | 4 (≈ 4.39 µM) | 16 (≈ 17.6 µM) | 2 (≈ 2.19 µM) | 8 (≈ 8.78 µM) | 16 (≈ 17.6 µM) | 8 (≈ 8.78 µM)
CC[C@H]1OC(=O)[C@H](C)[C@@H](O[C@H]2C[C@@](C)(OC)[C@@H](O)[C@H](C)O2)[C@H](C)[C@@H](O[C@@H]2O[C@H](C)C[C@H](N(C)C)[C@H]2O)[C@](C)(O)C[C@@H](C)CN(CCCNC(=S)NCCCc2ccccc2)[C@H](C)[C@@H](O)[C@]1(C)O | 0.5 (≈ 0.516 µM) | ≤ 0.125 | 8 (≈ 8.25 µM) | > 64 | ≤ 0.125 | 4 (≈ 4.13 µM) | 4 (≈ 4.13 µM) | 1 (≈ 1.03 µM) | 2 (≈ 2.06 µM) | 16 (≈ 16.5 µM) | 16 (≈ 16.5 µM)
CC[C@H]1OC(=O)[C@H](C)[C@@H](O[C@H]2C[C@@](C)(OC)[C@@H](O)[C@H](C)O2)[C@H](C)[C@@H](O[C@@H]2O[C@H](C)C[C@H](N(C)C)[C@H]2O)[C@](C)(O)C[C@@H](C)CN(CCCNC(=S)NCCc2ccccc2)[C@H](C)[C@@H](O)[C@]1(C)O | 1 (≈ 1.05 µM) | ≤ 0.125 | 8 (≈ 8.37 µM) | > 64 | ≤ 0.125 | 4 (≈ 4.19 µM) | 4 (≈ 4.19 µM) | 1 (≈ 1.05 µM) | 2 (≈ 2.09 µM) | 16 (≈ 16.7 µM) | 32 (≈ 33.5 µM)
CC[C@H]1OC(=O)[C@H](C)[C@@H](O[C@H]2C[C@@](C)(OC)[C@@H](O)[C@H](C)O2)[C@H](C)[C@@H](O[C@@H]2O[C@H](C)C[C@H](N(C)C)[C@H]2O)[C@](C)(O)C[C@@H](C)CN(CCCN(CCC#N)C(=O)Nc2ccccc2)[C@H](C)[C@@H](O)[C@]1(C)O | 1 (≈ 1.04 µM) | ≤ 0.125 | 32 (≈ 33.2 µM) | > 64 | ≤ 0.125 | 16 (≈ 16.6 µM) | 32 (≈ 33.2 µM) | 4 (≈ 4.15 µM) | 8 (≈ 8.3 µM) | 32 (≈ 33.2 µM) | 32 (≈ 33.2 µM)
CC[C@H]1OC(=O)[C@H](C)[C@@H](O[C@H]2C[C@@](C)(OC)[C@@H](O)[C@H](C)O2)[C@H](C)[C@@H](O[C@@H]2O[C@H](C)C[C@H](N(C)C)[C@H]2O)[C@](C)(O)C[C@@H](C)CN(CCCN(CCC#N)C(=S)NCCCc2ccccc2)[C@H](C)[C@@H](O)[C@]1(C)O | 1 (≈ 0.978 µM) | ≤ 0.125 | 32 (≈ 31.3 µM) | 32 (≈ 31.3 µM) | ≤ 0.125 | 8 (≈ 7.82 µM) | 16 (≈ 15.6 µM) | 4 (≈ 3.91 µM) | 4 (≈ 3.91 µM) | 16 (≈ 15.6 µM) | 16 (≈ 15.6 µM)
CC[C@H]1OC(=O)[C@H](C)[C@@H](O[C@H]2C[C@@](C)(OC)[C@@H](O)[C@H](C)O2)[C@H](C)[C@@H](O[C@@H]2O[C@H](C)C[C@H](N(C)C)[C@H]2O)[C@](C)(O)C[C@@H](C)CN(CCCN(CCC#N)C(=O)NC(C)C)[C@H](C)[C@@H](O)[C@]1(C)O | 4 (≈ 4.3 µM) | ≤ 0.125 | 32 (≈ 34.4 µM) | > 64 | ≤ 0.125 | 32 (≈ 34.4 µM) | 32 (≈ 34.4 µM) | 0.5 (≈ 0.537 µM) | 4 (≈ 4.3 µM) | 64 (≈ 68.8 µM) | 16 (≈ 17.2 µM)
CC[C@H]1OC(=O)[C@H](C)[C@@H](O[C@H]2C[C@@](C)(OC)[C@@H](O)[C@H](C)O2)[C@H](C)[C@@H](O[C@@H]2O[C@H](C)C[C@H](N(C)C)[C@H]2O)[C@](C)(O)C[C@@H](C)CN(CCCN(CCC#N)C(=O)Nc2ccc3ccccc3c2)[C@H](C)[C@@H](O)[C@]1(C)O | 1 (≈ 0.986 µM) | ≤ 0.125 | 16 (≈ 15.8 µM) | 32 (≈ 31.5 µM) | ≤ 0.125 | 16 (≈ 15.8 µM) | 8 (≈ 7.89 µM) | 1 (≈ 0.986 µM) | 2 (≈ 1.97 µM) | 16 (≈ 15.8 µM) | 32 (≈ 31.5 µM)
CC[C@H]1OC(=O)[C@H](C)[C@@H](O[C@H]2C[C@@](C)(OC)[C@@H](O)[C@H](C)O2)[C@H](C)[C@@H](O[C@@H]2O[C@H](C)C[C@H](N(C)C)[C@H]2O)[C@](C)(O)C[C@@H](C)CN(CCCNC(=O)NCCc2ccccc2)[C@H](C)[C@@H](O)[C@]1(C)O | 1 (≈ 1.06 µM) | ≤ 0.125 | 32 (≈ 34.1 µM) | > 64 | ≤ 0.125 | 8 (≈ 8.52 µM) | 32 (≈ 34.1 µM) | 2 (≈ 2.13 µM) | 16 (≈ 17 µM) | 16 (≈ 17 µM) | 16 (≈ 17 µM)
CC[C@H]1OC(=O)[C@H](C)[C@@H](O[C@H]2C[C@@](C)(OC)[C@@H](O)[C@H](C)O2)[C@H](C)[C@@H](O[C@@H]2O[C@H](C)C[C@H](N(C)C)[C@H]2O)[C@](C)(O)C[C@@H](C)CN(CCCN(CCC#N)C(=O)NCc2ccccc2)[C@H](C)[C@@H](O)[C@]1(C)O | 2 (≈ 2.04 µM) | ≤ 0.125 | 16 (≈ 16.4 µM) | 64 (≈ 65.4 µM) | ≤ 0.125 | 16 (≈ 16.4 µM) | 8 (≈ 8.18 µM) | 0.5 (≈ 0.511 µM) | 4 (≈ 4.09 µM) | 32 (≈ 32.7 µM) | 8 (≈ 8.18 µM)
CC[C@H]1OC(=O)[C@H](C)[C@@H](O[C@H]2C[C@@](C)(OC)[C@@H](O)[C@H](C)O2)[C@H](C)[C@@H](O[C@@H]2O[C@H](C)C[C@H](N(C)C)[C@H]2O)[C@](C)(O)C[C@@H](C)CN(CCCN(CCC#N)C(=S)NCc2ccccc2)[C@H](C)[C@@H](O)[C@]1(C)O | 1 (≈ 1.01 µM) | ≤ 0.125 | 16 (≈ 16.1 µM) | 64 (≈ 64.4 µM) | ≤ 0.125 | 16 (≈ 16.1 µM) | 8 (≈ 8.05 µM) | 1 (≈ 1.01 µM) | 4 (≈ 4.02 µM) | 32 (≈ 32.2 µM) | 16 (≈ 16.1 µM)
CC[C@H]1OC(=O)[C@H](C)[C@@H](O[C@H]2C[C@@](C)(OC)[C@@H](O)[C@H](C)O2)[C@H](C)[C@@H](O[C@@H]2O[C@H](C)C[C@H](N(C)C)[C@H]2O)[C@](C)(O)C[C@@H](C)CN(CCCNC(=S)NCc2ccccc2)[C@H](C)[C@@H](O)[C@]1(C)O | 0.5 (≈ 0.531 µM) | ≤ 0.125 | 8 (≈ 8.5 µM) | 64 (≈ 68 µM) | ≤ 0.125 | 4 (≈ 4.25 µM) | 4 (≈ 4.25 µM) | 1 (≈ 1.06 µM) | 2 (≈ 2.12 µM) | 8 (≈ 8.5 µM) | 16 (≈ 17 µM)
CC[C@H]1OC(=O)[C@H](C)[C@@H](O[C@H]2C[C@@](C)(OC)[C@@H](O)[C@H](C)O2)[C@H](C)[C@@H](O[C@@H]2O[C@H](C)C[C@H](N(C)C)[C@H]2O)[C@](C)(O)C[C@@H](C)CN(CCCN(CCC#N)C(=S)Nc2cccc3ccccc23)[C@H](C)[C@@H](O)[C@]1(C)O | 4 (≈ 3.88 µM) | ≤ 0.125 | 16 (≈ 15.5 µM) | 64 (≈ 62.1 µM) | ≤ 0.125 | 32 (≈ 31.1 µM) | 32 (≈ 31.1 µM) | 4 (≈ 3.88 µM) | 8 (≈ 7.76 µM) | 32 (≈ 31.1 µM) | 8 (≈ 7.76 µM)
